Tested on: Fibroblast
Test: Multiplex assay against human fibroblast
Format: toxicity, cell-based
How it was run: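 Four dyes were applied at seeding to live cells: Hoechst33342, BioTracker Green Microtubule Cytoskeleton Dye, MitoTracker Red and Annexin V Alexa Fluor 680. Imaging after compound addition used a CQ1 microscope at 37°C and 5% CO2. CellPathfinder machine-learning gating then sorted cells into Hoechst high-intensity objects or normal cells, normal cells into healthy, pyknosed or fragmented nuclei, and pyknosed cells into mitotic or apoptotic, with tubulin, mitochondrial-mass and membrane-permeability phenotypes given as per cents of healthy-nucleus cells.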

[1] = 12 h, 1 µM, compound concentration 1 uM, replicate 1
[2] = 12 h, 1 µM, compound concentration 1 uM, replicate 2
[3] = 12 h, 10 µM, compound concentration 10 uM, replicate 1
[4] = 12 h, 10 µM, compound concentration 10 uM, replicate 2
[5] = 24 h, 1 µM, compound concentration 1 uM, replicate 1
[6] = 24 h, 1 µM, compound concentration 1 uM, replicate 2
[7] = 24 h, 10 µM, compound concentration 10 uM, replicate 1
[8] = 24 h, 10 µM, compound concentration 10 uM, replicate 2
[9] = 48 h, 1 µM, compound concentration 1 uM, replicate 1
[10] = 48 h, 1 µM, compound concentration 1 uM, replicate 2
[11] = 48 h, 10 µM, compound concentration 10 uM, replicate 1
[12] = 48 h, 10 µM, compound concentration 10 uM, replicate 2

Compound: CN(C)c1ccnc2sc3c(=O)n(N4CCCCCC4)cnc3c12
- Population Apoptotic (%) [1]: 42%
- Population Fragmented Nuclei (%) [1]: 17%
- Population Healthy Nuclei (%) [1]: 64%
- Population Hoechst High Intensity Objects (%) [1]: 3%
- Population Membrane Permeable-Phenotype (%) [1]: 1%
- Population Mitochondria Different-Phenotype (%) [1]: 3%
- Population Mitotic Cells (%) [1]: 57%
- Population Normal (%) [1]: 96%
- Population Pyknosed Nuclei (%) [1]: 18%
- Population Tubulin-Different-Phenotype (%) [1]: 29%
- Total Cell Count [1]: 144
- Population Apoptotic (%) [2]: 30%
- Population Fragmented Nuclei (%) [2]: 28%
- Population Healthy Nuclei (%) [2]: 51%
- Population Hoechst High Intensity Objects (%) [2]: 6%
- Population Membrane Permeable-Phenotype (%) [2]: 10%
- Population Mitotic Cells (%) [2]: 70%
- Population Normal (%) [2]: 93%
- Population Pyknosed Nuclei (%) [2]: 19%
- Population Tubulin-Different-Phenotype (%) [2]: 44%
- Total Cell Count [2]: 162
- Population Apoptotic (%) [3]: 44%
- Population Fragmented Nuclei (%) [3]: 14%
- Population Healthy Nuclei (%) [3]: 58%
- Population Hoechst High Intensity Objects (%) [3]: 5%
- Population Membrane Permeable-Phenotype (%) [3]: 1%
- Population Mitochondria Different-Phenotype (%) [3]: 14%
- Population Mitotic Cells (%) [3]: 55%
- Population Normal (%) [3]: 94%
- Population Pyknosed Nuclei (%) [3]: 27%
- Population Tubulin-Different-Phenotype (%) [3]: 75%
- Total Cell Count [3]: 141
- Population Apoptotic (%) [4]: 49%
- Population Fragmented Nuclei (%) [4]: 31%
- Population Healthy Nuclei (%) [4]: 30%
- Population Hoechst High Intensity Objects (%) [4]: 7%
- Population Membrane Permeable-Phenotype (%) [4]: 12%
- Population Mitotic Cells (%) [4]: 50%
- Population Normal (%) [4]: 92%
- Population Pyknosed Nuclei (%) [4]: 38%
- Total Cell Count [4]: 145
- Population Apoptotic (%) [5]: 48%
- Population Fragmented Nuclei (%) [5]: 11%
- Population Healthy Nuclei (%) [5]: 67%
- Population Hoechst High Intensity Objects (%) [5]: 3%
- Population Membrane Permeable-Phenotype (%) [5]: 0%
- Population Mitochondria Different-Phenotype (%) [5]: 3%
- Population Mitotic Cells (%) [5]: 51%
- Population Normal (%) [5]: 96%
- Population Pyknosed Nuclei (%) [5]: 21%
- Population Tubulin-Different-Phenotype (%) [5]: 27%
- Total Cell Count [5]: 143
- Population Apoptotic (%) [6]: 50%
- Population Fragmented Nuclei (%) [6]: 24%
- Population Healthy Nuclei (%) [6]: 55%
- Population Hoechst High Intensity Objects (%) [6]: 2%
- Population Membrane Permeable-Phenotype (%) [6]: 10%
- Population Mitochondria Different-Phenotype (%) [6]: 2%
- Population Mitotic Cells (%) [6]: 50%
- Population Normal (%) [6]: 97%
- Population Pyknosed Nuclei (%) [6]: 19%
- Population Tubulin-Different-Phenotype (%) [6]: 49%
- Total Cell Count [6]: 146
- Population Apoptotic (%) [7]: 57%
- Population Fragmented Nuclei (%) [7]: 13%
- Population Healthy Nuclei (%) [7]: 58%
- Population Hoechst High Intensity Objects (%) [7]: 5%
- Population Membrane Permeable-Phenotype (%) [7]: 0%
- Population Mitochondria Different-Phenotype (%) [7]: 18%
- Population Mitotic Cells (%) [7]: 42%
- Population Normal (%) [7]: 94%
- Population Pyknosed Nuclei (%) [7]: 28%
- Population Tubulin-Different-Phenotype (%) [7]: 63%
- Total Cell Count [7]: 130
- Population Apoptotic (%) [8]: 30%
- Population Fragmented Nuclei (%) [8]: 35%
- Population Healthy Nuclei (%) [8]: 41%
- Population Hoechst High Intensity Objects (%) [8]: 8%
- Population Membrane Permeable-Phenotype (%) [8]: 22%
- Population Mitochondria Different-Phenotype (%) [8]: 24%
- Population Mitotic Cells (%) [8]: 69%
- Population Normal (%) [8]: 91%
- Population Pyknosed Nuclei (%) [8]: 22%
- Population Tubulin-Different-Phenotype (%) [8]: 85%
- Total Cell Count [8]: 128
- Population Apoptotic (%) [9]: 64%
- Population Fragmented Nuclei (%) [9]: 19%
- Population Healthy Nuclei (%) [9]: 70%
- Population Hoechst High Intensity Objects (%) [9]: 2%
- Population Membrane Permeable-Phenotype (%) [9]: 0%
- Population Mitochondria Different-Phenotype (%) [9]: 0%
- Population Mitotic Cells (%) [9]: 35%
- Population Normal (%) [9]: 97%
- Population Pyknosed Nuclei (%) [9]: 10%
- Population Tubulin-Different-Phenotype (%) [9]: 30%
- Total Cell Count [9]: 143
- Population Apoptotic (%) [10]: 36%
- Population Fragmented Nuclei (%) [10]: 36%
- Population Healthy Nuclei (%) [10]: 49%
- Population Hoechst High Intensity Objects (%) [10]: 3%
- Population Membrane Permeable-Phenotype (%) [10]: 6%
- Population Mitochondria Different-Phenotype (%) [10]: 2%
- Population Mitotic Cells (%) [10]: 63%
- Population Normal (%) [10]: 96%
- Population Pyknosed Nuclei (%) [10]: 14%
- Population Tubulin-Different-Phenotype (%) [10]: 41%
- Total Cell Count [10]: 157
- Population Apoptotic (%) [11]: 73%
- Population Fragmented Nuclei (%) [11]: 22%
- Population Healthy Nuclei (%) [11]: 47%
- Population Hoechst High Intensity Objects (%) [11]: 8%
- Population Membrane Permeable-Phenotype (%) [11]: 0%
- Population Mitochondria Different-Phenotype (%) [11]: 25%
- Population Mitotic Cells (%) [11]: 26%
- Population Normal (%) [11]: 91%
- Population Pyknosed Nuclei (%) [11]: 30%
- Population Tubulin-Different-Phenotype (%) [11]: 76%
- Total Cell Count [11]: 138
- Population Apoptotic (%) [12]: 50%
- Population Fragmented Nuclei (%) [12]: 47%
- Population Healthy Nuclei (%) [12]: 42%
- Population Hoechst High Intensity Objects (%) [12]: 6%
- Population Membrane Permeable-Phenotype (%) [12]: 19%
- Population Mitochondria Different-Phenotype (%) [12]: 13%
- Population Mitotic Cells (%) [12]: 50%
- Population Normal (%) [12]: 93%
- Population Pyknosed Nuclei (%) [12]: 9%
- Population Tubulin-Different-Phenotype (%) [12]: 86%
- Total Cell Count [12]: 131

From ChEMBL document CHEMBL5058577, “EUbOPEN Chemogenomics Library 2 (Multiplex)” (2022)
